In ChEMBL document CHEMBL1649215, “In vitro activities of trioxaquines against Schistosoma mansoni” (2009) one finds Activity data, which are given here for nine compounds.

Structures are written as SMILES. Activity calls are given as the source filed them. No cut-off for these calls is given here.

In test [1] the test system is Schistosoma mansoni. As to the kind of experiment: Antiparasitic activity against Schistosoma mansoni assessed as parasite death at 300 ug/ml. Type of test: functional. The gist of the method:
(§1)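 Schistosomula (day 21) and adults (day 49) were taken from percutaneously infected Swiss OF1 mice. Compounds were serially diluted in DMSO, with the last step into RPMI containing Tween 80, and worms were exposed across a concentration and time range. Survival was recorded and groups compared by pairwise log-rank tests (α = 1%).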

Test [2] concerns Schistosoma mansoni. As to the kind of experiment: Antiparasitic activity against Schistosoma mansoni larva assessed as reduction of body contractility and movement at 5 ug/ml. It counts as functional, organism-based. The gist of the method:
(§2)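 Brazilian S. mansoni maintained in Swiss OF1 mice. Schistosomula recovered 21 days after percutaneous infection with 400 cercariae, and adults 49 days after 120 cercariae. Final concentration was 5 µg/ml for larvae and 50 µg/ml for adults, in RPMI/Tween 80/DMSO (1,000/0.95/3.8). Survival was followed over time and compared by pairwise log-rank tests (α = 1%).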

Test [3] concerns Schistosoma mansoni. As to the kind of experiment: Antiparasitic activity against Schistosoma mansoni assessed as parasite death at 10 ug/ml. Type of test: functional. The gist of the method: as §1
The subject of test [4] is Schistosoma mansoni. Put plainly: Antiparasitic activity against Schistosoma mansoni adult worm assessed as reduction of body contractility and movement at 50 ug/ml. It counts as functional, organism-based. The gist of the method: as §2
The test system of test [5] is Schistosoma mansoni. Put plainly: Antiparasitic activity against Schistosoma mansoni assessed as parasite death at 5 ug/ml. It counts as functional. In short, it runs like this: as §1
The test system of test [6] is Schistosoma mansoni. Put plainly: Antiparasitic activity against Schistosoma mansoni larva assessed as reduction of body contractility and movement at 5 ug/ml.
The subject of test [7] is Schistosoma mansoni. As to the kind of experiment: Antiparasitic activity against Schistosoma mansoni adult worm assessed as reduction of body contractility and movement at 50 ug/ml.
Test [8] has as its system Schistosoma mansoni. Put plainly: Antiparasitic activity against Schistosoma mansoni assessed as parasite death at 100 ug/ml. It counts as functional. In short, it runs like this: as §1
Test [9] deals with Schistosoma mansoni. Put plainly: Antiparasitic activity against Schistosoma mansoni larva assessed as reduction of body contractility and movement at 5 ug/ml within 7 hrs. Type of test: functional, organism-based. In short, it runs like this: as §2
The test system of test [10] is Schistosoma mansoni. As to the kind of experiment: Antiparasitic activity against Schistosoma mansoni adult worm assessed as reduction of body contractility and movement at 50 ug/ml within 7 hrs.

As for `CO[C@H]1O[C@@H]2O[C@@]3(C)CC[C@H]4[C@H](C)CC[C@@H]([C@H]1C)[C@@]24OO3` [ARTEMETHER], the Activity in the test on Schistosoma mansoni [1] is given as 100%.
For the compound `O=C(C1CCCCC1)N1CC(=O)N2CCc3ccccc3C2C1` (stereo unspecified) [PRAZIQUANTEL], the result with Schistosoma mansoni [2], in the test with Schistosoma mansoni [4], in the test on Schistosoma mansoni [6] and with Schistosoma mansoni [7] was Active. Also, the Activity with Schistosoma mansoni [3] and in the test with Schistosoma mansoni [5] was 100% each time.
For the compound `Clc1ccc2c(N[C@H]3CC[C@H](NC4CCC5(CC4)OCC4(CCCC4)OO5)CC3)ccnc2c1` (stereo partly specified), the outcome in the test on Schistosoma mansoni [2], in the test on Schistosoma mansoni [9], in the test on Schistosoma mansoni [4], in the test on Schistosoma mansoni [6], in the test on Schistosoma mansoni [7] and in the test with Schistosoma mansoni [10] was Active. Moreover, the Activity with Schistosoma mansoni [3], with Schistosoma mansoni [8], with Schistosoma mansoni [1] and in the test with Schistosoma mansoni [5] was 100% in each case.
With `CN(C1CCC2(CC1)OCC(C)(C)OO2)[C@H]1CC[C@H](Nc2ccnc3cc(Cl)ccc23)CC1` (stereo partly specified), the result with Schistosoma mansoni [2], in the test on Schistosoma mansoni [4], in the test on Schistosoma mansoni [6] and in the test on Schistosoma mansoni [7] was Active. Further, the outcome in the test with Schistosoma mansoni [9] and in the test on Schistosoma mansoni [10] was inactive.
For `C[C@H]1[C@H](OC(=O)CCC(=O)O)O[C@@H]2O[C@@]3(C)CC[C@H]4[C@H](C)CC[C@@H]1[C@@]24OO3` [ARTESUNATE], the Activity with Schistosoma mansoni [1] was 100%.
On to `CC1(C)COC2(CCC(N[C@H]3CC[C@H](Nc4ccnc5cc(C(F)(F)F)ccc45)CC3)CC2)OO1` (stereo partly specified), for which the outcome with Schistosoma mansoni [2], in the test with Schistosoma mansoni [4], with Schistosoma mansoni [6], in the test on Schistosoma mansoni [7] and in the test on Schistosoma mansoni [10] was Active.
Regarding `CC1(C)COC2(CCC(N[C@H]3CC[C@H](Nc4ccnc5cc(Cl)ccc45)CC3)CC2)OO1` (stereo partly specified), the outcome in the test on Schistosoma mansoni [2], in the test with Schistosoma mansoni [9], with Schistosoma mansoni [4], in the test with Schistosoma mansoni [6], with Schistosoma mansoni [7] and in the test with Schistosoma mansoni [10] was Active.
For the compound `Clc1ccc2c(NCCN3CCC4(CC3)OCC3(CCCCC3)OO4)ccnc2c1`, the outcome in the test on Schistosoma mansoni [2], with Schistosoma mansoni [4], in the test on Schistosoma mansoni [6], in the test with Schistosoma mansoni [7] and with Schistosoma mansoni [10] was Active.
`Clc1ccc2c(NCCN3CCC4(CC3)OCC3(CCCC3)OO4)ccnc2c1`: the outcome in the test with Schistosoma mansoni [2], with Schistosoma mansoni [9], with Schistosoma mansoni [4], in the test with Schistosoma mansoni [6], in the test with Schistosoma mansoni [7] and in the test with Schistosoma mansoni [10] was Active.
